Measured values from ChEMBL document CHEMBL1133678, “Synthesis of new indeno[1,2-c]isoquinolines: cytotoxic non-camptothecin topoisomerase I inhibitors” (2000).

Tests used:
Type in all cases: functional
[1] = tested on: UACC-62; assay: Antiproliferative activity was determined for 50% growth inhibition against human melanoma UACC-62 cell line
Method in brief: (§1)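 Human cancer cell lines from the roughly 55-line panel. GI50 is the concentration giving 50% growth inhibition. The test range was 10^-4 to 10^-8 M. Values outside the range were set to the minimum (10^-8 M) or the maximum (10^-4 M).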

[2] = tested on: HCT-116; assay: Antiproliferative activity was determined for 50% growth inhibition against human colon HCT116 cell line; method in brief: as §1
[3] = tested on: DU-145; assay: Antiproliferative activity was determined for 50% growth inhibition against human Prostate DU-145 cell line; method in brief: as §1
[4] = tested on: MDA-MB-435; assay: Antiproliferative activity was determined for 50% growth inhibition against human breast MDA-MB-435 cell line; method in brief: as §1
[5] = tested on: SN12C; assay: Antiproliferative activity was determined for 50% growth inhibition against human renal SN12C cell line; method in brief: as §1
[6] = tested on: Panel (Carcinoma cell lines); assay: Mean graph midpoint for growth inhibition of all human cancer cell lines; set-up: unit: µM
Method in brief: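 Mean graph midpoint across all cell lines successfully tested in the roughly 55-line human cancer panel. Each line's GI50 is the 50% growth-inhibition concentration, tested over 10^-4 to 10^-8 M. Out-of-range values were set to 10^-8 M or 10^-4 M before averaging.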

[7] = tested on: OVCAR-3; assay: Antiproliferative activity was determined for 50% growth inhibition against human ovarian OVCAR-3 cell line; method in brief: as §1
[8] = tested on: HOP-62; assay: Antiproliferative activity was determined for 50% growth inhibition against human lung HOP-62 cell line; method in brief: as §1
[9] = tested on: SF-539; assay: Antiproliferative activity was determined for 50% growth inhibition against human CNS SF-539 cell line; method in brief: as §1

| Structure (SMILES) | GI50 ([2]; Homo sapiens, HCT-116) | GI50 ([3]; Homo sapiens, DU-145) | GI50 ([4]; Homo sapiens, MDA-MB-435) | GI50 ([7]; Homo sapiens, OVCAR-3) | GI50 [4] | GI50 [7] | GI50 [2] | GI50 [3] | GI50 ([1]; Homo sapiens, UACC-62) | GI50 ([5]; Homo sapiens, SN12C) | MGM [6] | GI50 ([8]; Homo sapiens, HOP-62) | GI50 ([9]; Homo sapiens, SF-539) | GI50 [9] | GI50 [1] | GI50 [5] | GI50 [8] |
| --- | --- | --- | --- | --- | --- | --- | --- | --- | --- | --- | --- | --- | --- | --- | --- | --- | --- |
| O=C1c2ccccc2-c2c1c1ccccc1c(=O)n2CCCBr | 4.47 µM | 13 µM | 21.5 µM | 23.5 µM |  |  |  |  | 10.1 µM | 7 µM | 13.3 | 4.59 µM | 4.61 µM |  |  |  |  |
| CC[C@@]1(O)C(=O)OCc2c1cc1n(c2=O)Cc2cc3ccccc3nc2-1 [CAMPTOTHECIN] | 0.03 µM | 0.01 µM | 0.04 µM |  |  |  |  |  | 0.01 µM | 0.02 µM |  | 0.01 µM | 0.01 µM |  |  |  |  |
| COc1cc2c(cc1OC)-c1c(c3ccccc3c(=O)n1CCCCl)C2=O | > 100 µM | > 100 µM | > 100 µM | > 100 µM |  |  |  |  | > 100 µM | > 100 µM | 76.1 | > 100 µM | > 100 µM |  |  |  |  |
| CCn1c2c(c3cc(OC)c(OC)cc3c1=O)Cc1cc3c(cc1-2)OCO3 | > 100 µM | > 100 µM | > 100 µM | > 100 µM |  |  |  |  | > 100 µM | > 100 µM | 85.1 | > 100 µM | > 100 µM |  |  |  |  |
| COc1cc2c3c(n(CCCNCCO)c(=O)c2cc1OC)-c1cc2c(cc1C3=O)OCO2 [LMP-744] |  | 0.02 µM |  |  | 0.68 µM | 1.5 µM |  |  |  |  | 0.21 |  |  | 0.09 µM |  |  |  |
| COc1cc2c(cc1OC)-c1c(c3cc(OC)c(OC)cc3c(=O)n1CCCNCCCO)C2=O.Cl |  |  |  |  | 2.42 µM | 3.8 µM | 0.71 µM | 0.23 µM |  |  | 1.14 |  |  | 0.42 µM | 1.87 µM | 0.23 µM | 0.32 µM |
| COc1cc2c3c(n(C)c(=O)c2cc1OC)-c1cc2c(cc1C3=O)OCO2 | 35 µM | 37 µM | 96 µM |  |  |  |  |  | 4.2 µM | 68 µM | 20 | 1.3 µM | 41 µM |  |  |  |  |
| COc1cc2c(cc1OC)-c1c(c3cc(OC)c(OC)cc3c(=O)n1CCCNCCO)C2=O.Cl |  |  |  |  | 1.43 µM | 2.28 µM | 0.39 µM | 0.07 µM |  |  | 0.68 |  |  | 0.16 µM | 0.73 µM | 0.11 µM | 0.15 µM |
| O=C1c2ccccc2-c2c1c1ccccc1c(=O)n2O | 24.3 µM | 40.2 µM | 29.1 µM | 30.2 µM |  |  |  |  | 21.5 µM | 35.7 µM | 29.5 | 56.6 µM | 15.3 µM |  |  |  |  |
| O=C1c2ccccc2-c2c1c1ccccc1c(=O)n2CCO | 4.95 µM | 16.4 µM | 76.7 µM | 74.2 µM |  |  |  |  | 18.2 µM | 16.4 µM | 14.5 | 5.62 µM | 12.2 µM |  |  |  |  |
| COc1cc2c3c(n(CCCCl)c(=O)c2cc1OC)-c1cc2c(cc1C3=O)OCO2 | 72.6 µM | 16.8 µM | 80.5 µM | > 100 µM |  |  |  |  | 68.6 µM | 24 µM | 47.9 | 40.4 µM | 40.7 µM |  |  |  |  |
| O=C1c2cc3c(cc2-c2c1c1ccccc1c(=O)n2CCCNCCCO)OCO3 | 12.5 µM | 16.7 µM | 19.9 µM | 15 µM |  |  |  |  | > 100 µM | 14.2 µM | 15.5 | 7.17 µM | 16.2 µM |  |  |  |  |
| COc1cc2c(cc1OC)-c1c(c3cc(OC)c(OC)cc3c(=O)n1CCCNCCCCO)C2=O |  |  |  |  | 2.36 µM | 3.52 µM | 0.71 µM | 0.1 µM |  |  | 0.85 |  |  | 0.06 µM | 1.67 µM | 0.11 µM | 0.14 µM |
| CCCCn1c2c(c3cc(OC)c(OC)cc3c1=O)Cc1cc3c(cc1-2)OCO3 | 13.2 µM | 5.37 µM | 92.4 µM | 91.9 µM |  |  |  |  | 6.51 µM | 21.7 µM | 21.3 | 12 µM | 3.4 µM |  |  |  |  |
| O=C1c2cc3c(cc2-c2c1c1ccccc1c(=O)n2CCCCl)OCO3 | 74 µM | 12.7 µM | > 100 µM | 66.3 µM |  |  |  |  | 53.8 µM | > 100 µM | 35.1 | 13.1 µM | > 100 µM |  |  |  |  |
| COc1cc2c3c(n(C)c(=O)c2cc1OC)-c1cc2c(cc1C3)OCO2 | 42.9 µM | 42.5 µM | > 100 µM | > 100 µM |  |  |  |  | 50 µM | 43.6 µM | 43.7 | 11.8 µM | 61.2 µM |  |  |  |  |
| COc1cc2c3c(n(CCCN=[N+]=[N-])c(=O)c2cc1OC)-c1cc2c(cc1C3=O)OCO2 | 7.4 µM | 3.19 µM | > 100 µM | 76.2 µM |  |  |  |  |  | 4.53 µM | 11.8 | 3.58 µM | 3 µM |  |  |  |  |
| COc1cc2c3c(n(CCCBr)c(=O)c2cc1OC)-c1cc2c(cc1C3=O)OCO2 | 12 µM | 3.2 µM | 16.6 µM | 62.1 µM |  |  |  |  | 5.02 µM | 5.83 µM | 13.7 | 6.22 µM | 4.33 µM |  |  |  |  |

Now from value to compound, other results behind:

| GI50 ([2]; Homo sapiens, HCT-116) | GI50 ([3]; Homo sapiens, DU-145) | GI50 ([4]; Homo sapiens, MDA-MB-435) | GI50 ([7]; Homo sapiens, OVCAR-3) | GI50 [4] | GI50 [7] | GI50 [2] | GI50 [3] | Structure (SMILES) | GI50 ([1]; Homo sapiens, UACC-62) | GI50 ([5]; Homo sapiens, SN12C) | MGM [6] | GI50 ([8]; Homo sapiens, HOP-62) | GI50 ([9]; Homo sapiens, SF-539) | GI50 [9] | GI50 [1] | GI50 [5] | GI50 [8] |
| --- | --- | --- | --- | --- | --- | --- | --- | --- | --- | --- | --- | --- | --- | --- | --- | --- | --- |
| 3.53 µM | 1.92 µM | 11.7 µM | 60.1 µM |  |  |  |  | COc1cc2c(cc1OC)-c1c(c3cc(OC)c(OC)cc3c(=O)n1CCCBr)C2=O | 1.91 µM | 3.15 µM | 6.91 | 1.87 µM | 2.58 µM |  |  |  |  |
| 0.35 µM | 0.89 µM | 1.05 µM | 0.85 µM |  |  |  |  | COc1cc2c(cc1OC)-c1c(c3ccccc3c(=O)n1CCCN)C2=O.Cl | 1.27 µM | 0.43 µM | 0.62 | 0.19 µM | 2.93 µM |  |  |  |  |
| 0.04 µM | 0.01 µM | 0.47 µM | 1.19 µM |  |  |  |  | COc1cc2c3c(n(CCCNCCCO)c(=O)c2cc1OC)-c1cc2c(cc1C3=O)OCO2 | 0.01 µM | 0.01 µM | 0.2 | 0.03 µM | 0.01 µM |  |  |  |  |
| 0.18 µM | 0.28 µM | 0.42 µM | 0.27 µM |  |  |  |  | COc1cc2c3c(n(CCCNCCO)c(=O)c2cc1OC)-c1ccc2ccccc2c1C3=O | 0.16 µM | 0.15 µM | 0.19 | 0.17 µM | 0.22 µM |  |  |  |  |
| 1.73 µM | 1.64 µM | 2.14 µM | 3.73 µM |  |  |  |  | COc1cc2c3c(n(CCCN)c(=O)c2cc1OC)-c1ccc2ccccc2c1C3=O.Cl | 17.5 µM | 6.54 µM | 3.72 | 1.89 µM | 1.53 µM |  |  |  |  |
| 0.34 µM | 0.44 µM | 0.97 µM | 3.64 µM |  |  |  |  | COc1cc2c(cc1OC)-c1c(c3ccccc3c(=O)n1CCCNCCO)C2=O.Cl | 0.63 µM | 2.07 µM | 0.95 | 0.62 µM | 0.45 µM |  |  |  |  |
| 0.81 µM |  | 2.09 µM | 5.49 µM |  |  |  | 0.21 µM | COc1cc2c(cc1OC)-c1c(c3cc(OC)c(OC)cc3c(=O)n1CCCNCCCCO)C2=O.Cl | 1.76 µM |  | 1.47 | 0.26 µM |  | 0.59 µM |  | 0.28 µM |  |
| 0.31 µM |  | 1.25 µM |  |  | 11.2 µM |  | 0.02 µM | COc1cc2c(cc1OC)-c1c(c3cc(OC)c(OC)cc3c(=O)n1CCCNCCO)C2=O | 0.38 µM |  | 0.51 |  |  | 0.01 µM |  | 0.05 µM | 0.05 µM |
| 0.46 µM |  |  | 1.9 µM | 1.09 µM |  |  | 0.1 µM | COc1cc2c(cc1OC)-c1c(c3cc(OC)c(OC)cc3c(=O)n1CCCNCCCO)C2=O | 1.51 µM | 0.15 µM | 0.55 |  |  | 0.08 µM |  |  | 0.07 µM |
| 0.13 µM | 0.04 µM | 1.21 µM | 0.31 µM |  |  |  |  | COc1cc2c3c(n(CCCN)c(=O)c2cc1OC)-c1cc2c(cc1C3=O)OCO2.Cl | 0.25 µM | 0.31 µM | 0.16 | 0.06 µM | 0.26 µM |  |  |  |  |
| 3.64 µM | 9.56 µM | 39.7 µM | 28.8 µM |  |  |  |  | O=C1c2ccccc2-c2c1c1ccccc1c(=O)n2CCCO | 16.2 µM | 6.49 µM | 10.3 | 4.89 µM | 52.5 µM |  |  |  |  |
